Assay results pooled from the literature.
Each line is one published result; the experiments were not run side by side.
PARP3: Protein mono-ADP-ribosyltransferase PARP3 (PARP3, Homo sapiens, UniProt Q9Y6F1)
Mapk1: Mitogen-activated protein kinase 1 (Mapk1, Mus musculus, UniProt P63085)
ADRA1B: Alpha-1B adrenergic receptor (ADRA1B, Homo sapiens, UniProt P35368)

`CCN1CCN(Cc2ccc(NC(=O)c3ccc(C)c(Oc4ccnc5[nH]ccc45)c3)cc2C(F)(F)F)CC1` has an inhibition of -28.8% (Microtubule-associated serine/threonine-protein kinase 4 (MAST4, Homo sapiens, UniProt O15021); target engagement in cells, inhibitor, chemoproteomics; Huh-7; 10 µM).
`O=C1NCCCc2ccc(F)cc21` has an inhibition of 63% (PARP3; enzyme activity, inhibitor; 10 µM).
`CNC(=O)c1cc2c(Oc3ccc(NC(=O)C4(C(=O)Nc5ccc(F)cc5)CC4)cc3)ccnc2cc1OC` gave an inhibition of 99% (Hepatocyte growth factor receptor (MET, Homo sapiens, UniProt P08581); enzyme activity, inhibitor, radiometric; 1 µM).
The inhibition of `Cc1ccc(Nc2nccc(N(C)c3ccc4c(C)n(C)nc4c3)n2)cc1S(N)(=O)=O` is reported as -2% (Mapk1; enzyme activity, inhibitor; 0.3 µM).
For `COc1cc(NC(C)=O)c(Cl)cc1C(=O)Nc1nccs1`, the inhibition was 4.3% (ADRA1B; cell-free assay; 10 µM).
`CN(C)C1CCN(CC#Cc2nn(C3CCCC3)c3nc(NCc4ccccc4)ncc23)C1` (stereo not drawn) has an inhibition of 13% (Interleukin-1 receptor-associated kinase 1 (IRAK1, Homo sapiens, UniProt P51617); enzyme activity, inhibitor, FRET; 1 µM).
With `CC/C(=N\NC(=O)NCc1cccc(O)c1)c1ccc(O)c(C)c1O` the inhibition was 91% (cAMP-dependent protein kinase catalytic subunit gamma (PRKACG, Homo sapiens, UniProt P22612); enzyme activity, inhibitor; 0.1 µM).
For `COc1ccc2c(c1)C(CC(=O)O)=C/C2=C\c1ccc(SC)cc1`, the inhibition was 8% (Prostaglandin G/H synthase 2 (Ptgs2, Mus musculus, UniProt Q05769); enzyme activity, inhibitor; 4 µM).
With `COc1cc(CCN2CCN(CCCc3ccccc3)CC2)ccc1O` the inhibition was 20% (Sodium-dependent dopamine transporter (Slc6a3, Mus musculus, UniProt Q61327); ligand displacement, radioligand; 10 µM, cell membranes).
`O=C1NCCCc2c(O)cccc21` has an inhibition of 20% (PARP3; enzyme activity, inhibitor; 10 µM).
The inhibition of `CCN(CC)c1ccc(C2Nc3ccc(C(=O)c4ccccc4)cc3NC3=C2C(=O)CC(C)(C)C3)cc1` (stereo not drawn) is reported as -5% (ADRA1B; ligand displacement, radioligand; 10 µM).
For `CCN(CC)CCNC(=O)c1c(C)[nH]c(/C=C2\C(=O)Nc3ccc(F)cc32)c1C`, the inhibition was -16% (Mapk1; enzyme activity, inhibitor; 0.3 µM).
`Cn1cnc(Br)c1C1=CN(c2ncnc3[nH]cnc23)CCS1` has an inhibition of 19.3% (Myosin-IIIa (MYO3A, Homo sapiens, UniProt Q8NEV4); enzyme activity, inhibitor, radiometric; 50 nM).
`COc1cc2c(cc1OC)-c1nnnn1CCC2` has an inhibition of 45% (PARP3; enzyme activity, inhibitor; 10 µM).
`Ic1cccc2cnccc12` has an inhibition of 0% (ADP-ribosyl cyclase/cyclic ADP-ribose hydrolase 1 (CD38, Homo sapiens, UniProt P28907); enzyme activity, inhibitor; 10 µM).
With `CCN(c1cc(C#CCN2CCOCC2)cc(C(=O)NCc2c(C)cc(C)[nH]c2=O)c1C)[C@H]1CC[C@H](N(C)CCOC)CC1` the inhibition was 16% (Histone-lysine N-methyltransferase NSD3 (NSD3, Homo sapiens, UniProt Q9BZ95); enzyme activity, inhibitor; 1 µM).
The inhibition of `N#Cc1cc(Cn2c(N3CCCC3)nc3ccccc32)ccc1F` is reported as -7.54% (ADRA1B; ligand displacement; 10 µM).
The inhibition of `O=C1C=Cc2occ(C(=O)c3ccccc3)c2C1=O` is reported as ≤ 0% (Interstitial collagenase (MMP1, Homo sapiens, UniProt P03956); enzyme activity, inhibitor; 100 µM).
